In ChEMBL document CHEMBL1629555, “Antimalarial activity of phenylthiazolyl-bearing hydroxamate-based histone deacetylase inhibitors” (Antimicrob Agents Chemother, 2008):
Calls of active or inactive are those of the source. The calls are words filed in the database; no cut-off is given here.

Assays:
[1] = test system: Plasmodium berghei; test: Antimalarial activity against Plasmodium berghei infected in mouse assessed as parasitemia level at 52 mg/kg/day for 3 days measured on day 3 in presence of 64 mg/kg/day chloroquine (reference value: 0.46%); format: functional
Summary of the method: (§1)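 Mice were infected ip with 10^6 P. berghei-parasitized erythrocytes. The compound was given orally once daily on days 3, 4 and 5 post-infection in hydroxyethylcellulose-Tween 20 vehicle, alone or together with chloroquine, with 5 mice per dose group. Parasitemia (%) was read on days 3 and 6, and cures were counted as animals cured out of 5.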

[2] = Inhibition of histone deacetylase assessed as alteration of histone H3 acetylation by cell-based assay
Summary of the method: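 About 3 × 10^9 erythrocytes infected with late-trophozoite P. falciparum 3D7 were exposed to compound or to DMSO vehicle for 3.5 h at 37°C, and an untreated sample was taken at the start. Histones were extracted, about 6 × 10^8 parasites were loaded per lane on SDS–15% PAGE, and loading was checked by silver stain. Western blots were probed with anti-tetraacetyl-H4 and anti-diacetyl-H3 antisera and detected by ECL.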

[3] = test system: Plasmodium berghei; test: Antimalarial activity against Plasmodium berghei infected in mouse assessed as parasitemia level at 0.32 mg/kg/day for 3 days measured on day 6 (reference value: 37%); format: functional
[4] = test system: Plasmodium berghei; test: Antimalarial activity against Plasmodium berghei infected in mouse assessed as effect on cure rate at split dose of 160 mg/kg/day, po for 3 days; format: functional, organism-based
Summary of the method: (§2)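 Mice were infected ip with 10^6 P. berghei-parasitized erythrocytes. The compound was given in hydroxyethylcellulose-Tween 20 vehicle, 5 mice per group, starting on day 3 post-infection. Regimens were once-daily or split daily oral doses over 3 days, subcutaneous dosing, or dosing over 7 days. Read-outs were posttreatment parasitemia on day 6 as a fraction of controls and the number of mice cured.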

[5] = test system: Mus musculus; test: Toxicity in Plasmodium berghei-infected mouse assessed as mortality at split dose of 130 mg/kg/day, sc for 3 days measured on day 5; format: organism-based; parameters: route subcutaneous; conditions: in vivo, 72 h
[6] = test system: Plasmodium berghei; test: Antimalarial activity against Plasmodium berghei infected in mouse assessed as effect on cure rate at 130 mg/kg/day, sc for 3 days; format: functional, organism-based; summary of the method: as §2
[7] = test system: Plasmodium berghei; test: Antimalarial activity against Plasmodium berghei infected in mouse assessed as parasitemia level at 160 mg/kg/day for 3 days measured on day 6 (reference value: 37%); format: functional; summary of the method: as §1
[8] = test system: Plasmodium berghei; test: Antimalarial activity against Plasmodium berghei infected in mouse assessed as effect on cure rate at split dose of 640 mg/kg/day, po for 3 days; format: functional, organism-based; summary of the method: as §2
[9] = test system: Plasmodium berghei; test: Antimalarial activity against Plasmodium berghei infected in mouse assessed as effect on cure rate at single dose of 40 mg/kg/day, po for 3 days; format: functional, organism-based; summary of the method: as §2
[10] = test system: Plasmodium berghei; test: Antimalarial activity against Plasmodium berghei infected in mouse assessed as parasitemia level at split dose of 130 mg/kg/day, po for 7 days measured on day 6 relative to control; format: functional
[11] = test system: Plasmodium berghei; test: Antimalarial activity against Plasmodium berghei infected in mouse assessed as parasitemia level at split dose of 160 mg/kg/day, po for 3 days measured on day 6 relative to control; format: functional
Summary of the method: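 Blood-stage P. berghei model: mice inoculated ip with 10^6 parasitized erythrocytes. Oral treatment for 3 days, with the daily dose split, in hydroxyethylcellulose-Tween 20 vehicle. Day-6 parasitemia expressed as a fraction of control parasitemia.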

[12] = test system: Plasmodium falciparum; test: Antimicrobial activity against Plasmodium falciparum D6 infected in Aotus lemurinus lemurinus monkey at […] in presence of azithromycin; format: functional
[13] = test system: Plasmodium falciparum; test: Antimicrobial activity against Plasmodium falciparum W2 at […] in presence of mefloquine; format: functional
Summary of the method: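 In vitro fixed-ratio isobologram using a SYBR green I fluorescence assay. […] IC50s were standardized and FIC50 and ΣFIC50 calculated by the Berenbaum method. Reported as the average ΣFIC across dilutions or the average maximum ΣFIC, from at least 2 experiments.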

[14] = Tmax in ICR mouse at 50 mg/kg/day, sc by LC/MS analysis; format: ADME, organism-based; parameters: route subcutaneous; conditions: in vivo
Summary of the method: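 Male ICR mice, 8 weeks old, got one 50 mg/kg dose either orally or subcutaneously, with three groups of six mice per route. One mouse per group was killed at 15, 30 and 60 min and at 3, 6 and 24 h. Plasma was deproteinized with 2 volumes of acetonitrile and analysed by LC-MS/MS on a C18 column against 0–500 ng/ml standards, with parent and acid metabolite measured in the same sample. Each six-mouse group was treated as one "animal" and fitted to a two-compartment model. AUC was taken by the linear trapezoidal rule extrapolated to infinity, and Cmax and Tmax were read per "animal".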

[15] = test system: Plasmodium berghei; test: Antimalarial activity against Plasmodium berghei infected in mouse assessed as parasitemia level at 32 mg/kg/day for 3 days measured on day 6 (reference value: 37%); format: functional; summary of the method: as §1
[16] = Half life in mouse liver microsomes by LC/MS analysis; format: ADME, Microsome
[17] = test system: Plasmodium berghei; test: Antimalarial activity against Plasmodium berghei infected in mouse assessed as parasitemia level at 3.2 mg/kg/day for 3 days measured on day 3 (reference value: 0.46%); format: functional
[18] = Cytotoxicity against mouse RAW264.7 cells by MTT assay; format: cell-based; conditions: read-out: LD50 (the source's name)
Summary of the method: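 LC50 in RAW macrophages was determined by MTT assay, given as the mean of 2–4 experiments with range. Selectivity index = RAW LC50 / lowest P. falciparum IC50.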

[19] = test system: Plasmodium berghei; test: Antimalarial activity against Plasmodium berghei infected in mouse assessed as effect on cure rate at 0.32 mg/kg/day for 3 days measured on day 6 in presence of 4 mg/kg/day chloroquine; format: functional, organism-based
[20] = test system: Plasmodium berghei; test: Antimalarial activity against Plasmodium berghei infected in mouse assessed as effect on cure rate at split dose of 320 mg/kg/day, po for 3 days; format: functional, organism-based; summary of the method: as §2
[21] = test system: Plasmodium berghei; test: Antimalarial activity against Plasmodium berghei infected in mouse assessed as effect on cure rate at 32 mg/kg/day for 3 days measured on day 6 in presence of 3.6 mg/kg/day chloroquine; format: functional, organism-based; summary of the method: as §1
[22] = test system: Plasmodium falciparum; test: Antimalarial activity against Plasmodium falciparum at 10 nM after 3.5 hrs; format: functional, organism-based
Summary of the method: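 Infected erythrocytes were exposed to compound for 3.5 h, washed, and returned to culture. Parasite growth was compared with matched controls after 48 h.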

[23] = test system: Plasmodium berghei; test: Antimalarial activity against Plasmodium berghei infected in mouse assessed as parasitemia level at 160 mg/kg/day for 3 days measured on day 6 in presence of 2 mg/kg/day chloroquine (reference value: 37%); format: functional; summary of the method: as §1
[24] = Cytotoxicity against african green monkey Vero cells by MTT assay; format: cell-based; conditions: chlorocebus sabaeus, read-out: LC50 (the source's name)
[25] = test system: Plasmodium falciparum; test: Antimicrobial activity against Plasmodium falciparum D6 infected in Aotus lemurinus lemurinus monkey at […] in presence of mefloquine; format: functional
[26] = test system: Plasmodium berghei; test: Antimalarial activity against Plasmodium berghei infected in mouse assessed as effect on cure rate at 3.2 mg/kg/day for 3 days; format: functional, organism-based
[27] = test system: Plasmodium falciparum; test: Antimalarial activity against drug-resistant Plasmodium falciparum W2; format: functional, organism-based
[28] = test system: Mus musculus; test: Toxicity in Plasmodium berghei-infected mouse assessed as mortality at split dose of 320 mg/kg/day, po for 3 days; format: organism-based; parameters: route oral; conditions: in vivo, 72 h
[29] = test system: Mus musculus; test: Toxicity in Plasmodium berghei-infected mouse assessed as mortality at split dose of 160 mg/kg/day, po for 3 days; format: organism-based; parameters: route oral; conditions: in vivo, 72 h
[30] = test system: Plasmodium berghei; test: Antimalarial activity against Plasmodium berghei infected in mouse assessed as parasitemia level at 12.8 mg/kg/day for 3 days measured on day 3 in presence of 16 mg/kg/day chloroquine (reference value: 0.46%); format: functional; summary of the method: as §1

Nc1cccc(-c2csc(NC(=O)CCCCCCC(=O)NO)n2)c1
Activity [1]: 0.48% | IC50 [2]: 0.0104 µM | Activity [3]: 45% | Activity [4]: inactive | Activity [5]: Toxic | Activity [6]: inactive | Activity [7]: 8.8% | Activity [8]: inactive | Activity [9]: inactive | fold change (FC) [10]: 0.01 | fold change (FC) [11]: 0.03 | fractional inhibitory concentration index (FICI) [12]: 1.7 | fractional inhibitory concentration index (FICI) [13]: 2.1 | Tmax [14]: 78 min | Activity [15]: 21% | half-life [16]: 11 min | Activity [17]: 0.64% | CC50 [18]: 0.6 µM | Activity [19]: inactive | Activity [20]: inactive | Activity [21]: inactive | Activity [22]: Active | Activity [23]: 0.36% | CC50 [24]: 0.95 µM | fractional inhibitory concentration index (FICI) [25]: 2.2 | Activity [26]: inactive | IC50 [27]: 0.0016 µM | Activity [28]: Non-toxic | Activity [29]: Non-toxic | Activity [30]: 0.52%
